# Source: PubChem
# An excerpt weighted towards active compounds, which were near 2.3% of everything screened.
# TRPC4 PAM – positive allosteric modulators of TRPC4, primary screen, cell-based, mouse TRPC4beta, HEK293 mu-opioid, Fluo-4 calcium; DAMGO EC20, Fluo-4 Ca2+ flux; stronger effect = higher value; Short transient receptor potential channel 4 (Mus musculus), Q9QUQ5; 310,000 tested, 0.42% active; B-score at 10 µM;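 active = B-score of calcium response area above 5 SD of library B-scores, with initial fluorescence ratio within 5 SD of library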;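 also: B-score of integrated fluorescence ratio over time as area under calcium response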
# TRPC6 act – mouse TRPC6 channel activators, primary screen, cell-based, HEK293, membrane potential dye | Short transient receptor potential channel 6 (Mus musculus), Q61143 | 310,000 tested, 0.13% active | AID 2550, 2010 | B-score at 10 µM | HEK293-TRPC6 membrane potential dye fluorescence; stronger effect = higher value;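 active = B-score of the integrated fluorescence ratio above library mean plus 3 SD, and starting fluorescence ratio within library mean plus 5 SD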;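 also: higher score means more depolarization so channel activation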
# Target sequence (Q61143 whole entry, looked up): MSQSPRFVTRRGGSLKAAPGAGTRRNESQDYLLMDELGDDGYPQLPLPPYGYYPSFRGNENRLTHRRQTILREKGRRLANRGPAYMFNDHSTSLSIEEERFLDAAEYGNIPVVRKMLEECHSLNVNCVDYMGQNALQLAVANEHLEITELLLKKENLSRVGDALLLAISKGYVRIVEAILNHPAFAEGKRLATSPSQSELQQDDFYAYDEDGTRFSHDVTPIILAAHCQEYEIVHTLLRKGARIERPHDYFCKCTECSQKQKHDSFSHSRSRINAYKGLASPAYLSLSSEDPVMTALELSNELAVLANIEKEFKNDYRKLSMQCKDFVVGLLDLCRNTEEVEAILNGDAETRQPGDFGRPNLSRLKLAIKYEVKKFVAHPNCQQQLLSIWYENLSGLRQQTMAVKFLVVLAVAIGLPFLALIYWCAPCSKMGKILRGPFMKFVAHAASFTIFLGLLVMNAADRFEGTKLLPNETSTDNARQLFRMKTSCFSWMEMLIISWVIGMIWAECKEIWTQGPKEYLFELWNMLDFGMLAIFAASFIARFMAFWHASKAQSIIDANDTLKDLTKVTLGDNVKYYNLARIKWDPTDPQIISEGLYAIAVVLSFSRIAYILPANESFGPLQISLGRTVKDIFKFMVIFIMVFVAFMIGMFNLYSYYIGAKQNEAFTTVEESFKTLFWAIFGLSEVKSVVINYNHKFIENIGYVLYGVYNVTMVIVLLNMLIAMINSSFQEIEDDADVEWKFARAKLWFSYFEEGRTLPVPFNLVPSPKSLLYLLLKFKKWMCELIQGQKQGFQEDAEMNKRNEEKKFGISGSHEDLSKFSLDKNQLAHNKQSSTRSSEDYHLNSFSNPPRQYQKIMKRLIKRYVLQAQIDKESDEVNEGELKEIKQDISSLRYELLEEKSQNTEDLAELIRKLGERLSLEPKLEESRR
# TRPC6 inhibitor – mouse TRPC6 channel inhibitors, primary screen, cell-based, HEK293, membrane potential dye. ACh-evoked depolarization; stronger effect = lower value. B-score at 10 µM. 310,000 tested, 1.1% active. AID 2553, 2010;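 active = B-score under library mean minus 3 SD, initial fluorescence not abnormally high, positive integrated signal ratio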;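 also: B-score derived from integrated fluorescence ratio over the kinetic read; more negative B-score means stronger inhibition of depolarization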
# TRPC4 agonist – activators of mouse TRPC4 channel, primary screen, Fluo4 calcium, HEK293 TRPC4beta/mu-opioid cells; Short transient receptor potential channel 4 (Mus musculus), Q9QUQ5; Fluo4 calcium fluorescence; stronger effect = higher value; B-score at 10 µM; 310,000 tested, 0.49% active; AID 2237, 2010;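 active = B-score above 5 SD of library B-scores, and initial fluorescence ratio not above library mean plus 5 SD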;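 also: positive B-score marks a calcium rise read as TRPC4 activation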
#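 Assay system: HEK293 stable line with TRPC4beta plus mu-opioid receptor. Times: dye 45 min RT, read 110 s. Measured by: kinetic Fluo4 calcium fluorescence. Measure: B score of integrated ratio. Controls: assay buffer as low control, maximal DAMGO as high control.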
# TRPC4 inh – inhibitors of mouse TRPC4 channel, primary screen, Fluo4 calcium, HEK293 TRPC4beta/mu-opioid cells; Short transient receptor potential channel 4 (Mus musculus), Q9QUQ5; DAMGO-evoked Fluo4 calcium flux; stronger effect = lower value; B-score at 10 µM; 300,000 tested, 0.39% active; AID 2247, 2010;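 active = B-score over 3 SD under the library average, no early fluorescence shift, positive overall ratio signal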
#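 Assay system: Stable TRPC4beta/mu-opioid receptor HEK293 cells | Reagent: DAMGO in two steps, submaximal then maximal | Compound dosing: Single concentration per test compound | Signal: Fluo4 Ca2+ flux fluorescence | Evaluation: Per-well B score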
# HEK293 MPD ctr – parental HEK293 membrane potential modulation, confirmation, counter-screen for TRPC6 modulator project, cell-based. shares compounds with TRPC6 inhibitor. membrane potential dye fluorescence. membrane potential signal change, % at 10 µM. 2,400 tested, 51% active. AID 488924, 2010;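 active = membrane potential signal moves up or down beyond 5 SD from buffer-only wells, on both duplicate plates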
# HEK293 MPD ctr 2 – second check of TRPC6 modulator effects in parental HEK293 cells; shares compounds with TRPC6 inhibitor; membrane potential dye fluorescence; after compound, maximal acetylcholine stimulation; inhibition, % at 10 µM; 2,400 tested, 14% active; AID 488926;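 active = membrane potential signal drops by more than 5 SD from the mean control signal, in both duplicate plates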;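 also: plate controls were acetylcholine ECmax control wells for no effect and buffer only wells for full effect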
# TRPC4 ctr mod – TRPC4 modulation by TRPC6 hit compounds, confirmation, selectivity assay for TRPC6 modulator project, cell-based, HEK293 TRPC4/mu-opioid, membrane potential dye, mouse. shares compounds with TRPC6 inhibitor. membrane potential fluorescence. percent change from control (negative = decrease, positive = increase), % at 10 µM. 2,400 tested, 69% active. AID 488927, 2010;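 active = membrane potential signal moved up or down beyond 5 SD of buffer control wells, in both duplicate plates, actives on both sides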;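 also: plate controls were assay buffer wells for no effect and DAMGO maximal-effect wells for full effect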
# TRPC4 ctr inh 2 – mouse TRPC4 off-target activity of TRPC6 modulators, second screen | inhibition, % at 10 µM | HEK293 TRPC4/mu-opioid, membrane potential dye fluorescence; stimulated with maximal-effect DAMGO | shares compounds with TRPC6 inhibitor | AID 488928 | 2,400 tested, 55% active;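 active = drop in membrane potential signal beyond 5 SD of the control wells in both duplicate plates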;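 also: TRPC4 counter screen for TRPC6 hits run under conditions tuned for TRPC6 not TRPC4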
# TRPC6 block conf – mouse TRPC6 channel inhibitors, confirmation, HEK293 cells, membrane potential dye, duplicate; ACh-evoked depolarization; shares compounds with TRPC6 inhibitor; 3,300 tested, 43% active; inhibition, % at 10 µM; AID 488960, 2010;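 active = fluorescence ratio falls more than 5 SD below the full-stimulation control mean, in both duplicate runs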;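 also: integrated fluorescence ratio of peak minus minimum over baseline after agonist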
# TRPC6 act conf – mouse TRPC6 channel activators, confirmation, HEK293 cells, membrane potential dye, duplicate; 2,800 tested, 11% active; HEK293-TRPC6 membrane potential dye fluorescence, FDSS; activation, % at 10 µM; shares compounds with TRPC6 inhibitor;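 active = ratio signal rise beyond 5 SD above unstimulated control wells' mean, seen in both duplicate runs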;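 also: plate controls were buffer EC0 wells for no effect and acetylcholine ECmax response for full effect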
# * hit, by the source's call; i = inactive; nt = no result given.
SMILES,TRPC4 PAM,TRPC6 act,TRPC6 inhibitor,TRPC4 agonist,TRPC4 inh,HEK293 MPD ctr,HEK293 MPD ctr 2,TRPC4 ctr mod,TRPC4 ctr inh 2,TRPC6 block conf,TRPC6 act conf
CC(C)CCOC(=O)C[N+](C)(C)CCOC1CC2CCC1(C)C2(C)C (stereo not given),i,i,-5.65*,i,i,155.0%*,i,34.5%*,34.5%*,48.0%*,nt
O=c1c2[nH]c3ccccc3c2ncn1C1CCCCC1,i,i,i,i,i,nt,nt,nt,nt,nt,nt
CC(=O)c1cccc(Nc2cc(C)nc3c(C)cc(C)cc23)c1,i,i,-5.75*,i,-6*,-102.0%*,75.5%*,-21.5%*,65.0%*,56.5%*,i
COc1cc2c(cc1OC)N1C(=O)CC(OCC(=O)O)C3C4CC5(CCN5C(=O)C4=O)C2C31 (stereo not given),i,i,i,i,i,nt,nt,nt,nt,nt,nt
CCOc1cc(/C=C2\N=C(SC)SC2=O)cc([N+](=O)[O-])c1OC(C)=O,i,i,-5.09*,i,i,i,i,i,39.0%*,i,i
CCC(=O)N(Cc1cc(=O)[nH]c2ccccc12)c1ccc(OC)cc1,i,i,i,i,i,nt,nt,nt,nt,nt,nt
Cn1c(=O)cc2c3c(c(N4CCCCC4)ccc31)C(=O)c1ccccc1-2,i,i,-5.07*,i,i,-181.5%*,i,-42.0%*,54.0%*,39.0%*,i
